Experimental data published in ChEMBL document CHEMBL1255568, “Amino derivatives of indole as potent inhibitors of isoprenylcysteine carboxyl methyltransferase” (J Med Chem, 2010).

Experiments:
[1] = molecular target: Protein-S-isoprenylcysteine O-methyltransferase (Homo sapiens, UniProt O60725); assay: Inhibition of recombinant ICMT expressed in Sf9 cells using [3H] AdoMet after 20 mins by scintillation counting
Procedure, shortened: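 Sf9 membranes carrying recombinant Icmt (1.0 μg protein) in 100 mM Hepes pH 7.4, 5 mM MgCl2, 100 μM EDTA. Preincubated with compound (final DMSO 2% v/v) for 20 min at 37 °C. Reaction started with final 1 μM biotin-farnesyl-L-cysteine and 0.5 μM [3H]AdoMet, run 20 min at 37 °C, then stopped with Tween 20. Product captured overnight at 4 °C on streptavidin beads, washed, and counted by scintillation. Mean ± SD of 3 or more determinations.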

MDA-MB-231 = assay: Antiproliferative activity against human MDA-MB-231 cells after 72 hrs by colorimetric tetrazolium assay; type: functional, cell-based; details: MDA-MB-231, 72 h
Procedure, shortened: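 MDA-MB-231 cells grown in DMEM with 10% FBS and penicillin/streptomycin at 37 °C, 5% CO2, used within passages 10-25. Seeded at 2400 cells/well in DMEM with 5% FBS for 24 h, then exposed to compound (final DMSO 0.5% v/v) for 72 h. MTS-type tetrazolium reagent added for 2 h at 37 °C, absorbance read at 490 nm, blank subtracted. Triplicate wells. IC50 from sigmoidal viability curve, mean of at least two determinations.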

Chain of Protein-S-isoprenylcysteine O-methyltransferase (O60725 whole entry): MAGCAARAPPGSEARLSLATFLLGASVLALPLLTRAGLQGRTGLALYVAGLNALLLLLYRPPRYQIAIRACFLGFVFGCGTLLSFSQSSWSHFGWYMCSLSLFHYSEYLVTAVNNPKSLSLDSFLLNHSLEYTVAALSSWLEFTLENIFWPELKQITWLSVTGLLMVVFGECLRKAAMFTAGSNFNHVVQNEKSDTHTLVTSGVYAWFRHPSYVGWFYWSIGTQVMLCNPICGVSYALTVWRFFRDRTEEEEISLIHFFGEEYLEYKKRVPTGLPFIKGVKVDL

Row | SMILES | IC50 [1] | IC50 (MDA-MB-231)
1 | CCCCCCCCn1cc(CN2CCOCC2)c2cc(-c3cccc(C)c3)ccc21 | 2.7 µM | 24.5 µM
2 | CCCCCCCCn1cc(C(N)=O)c2cc(-c3cccc(C)c3)ccc21 | – | > 100 µM
3 | CCCCCCCCn1cc(CN(CC)CC)c2cc(-c3ccccc3C)ccc21 | 0.6 µM | 5.5 µM
4 | CC(C)=CCn1cc(CN2CCOCC2)c2cc(-c3cccc(C)c3)ccc21 | – | 34 µM
5 | CCCCCCCCn1cc(CC(N)=O)c2cc(-c3cccc(OCC)c3)ccc21 | 1.3 µM | 18.7 µM
6 | CCCCCCCCn1ccc2cc(-c3cccc(C)c3)ccc21 | > 100 µM | > 100 µM
7 | CCCCCCCCn1cc(CC(=O)N(CC)CC)c2cc(-c3cccc(C)c3)ccc21 | 1.4 µM | 27 µM
8 | CCCCCCCCn1cc(CC(=O)N(CC)CC)c2cc(-c3cccc(OC)c3)ccc21 | 0.8 µM | 52 µM
9 | CCCCCCCCn1cc(CC(=O)N2CCCC2)c2cc(-c3cccc(C)c3)ccc21 | 1.2 µM | 15.6 µM
10 | CCCCCCCCn1cc(CN2CCN(C)CC2)c2cc(-c3cccc(C)c3)ccc21 | 0.9 µM | 6.1 µM
11 | CCCCCCCCn1cc(CN(CC)CC)c2cc(-c3cccc(C)c3)ccc21 | 0.7 µM | 3.6 µM
12 | CCCCCCCCn1cc(CC(=O)N(C)C)c2cc(-c3cccc(C)c3)ccc21 | 1.5 µM | 31 µM
13 | CCCCCCCCn1cc(CN2CCCC2)c2cc(-c3cccc(C)c3)ccc21 | 0.5 µM | 5.1 µM
14 | Cc1cccc(-c2ccc3c(c2)c(CC(N)=O)cn3Cc2cccc(C(F)(F)F)c2)c1 | 2.5 µM | 17.2 µM
15 | CCCCCCCCn1cc(CC(=O)N2CCCCC2)c2cc(-c3cccc(C)c3)ccc21 | 1.8 µM | 28.9 µM
16 | CCCCCCCCn1cc(CC(=O)N(CC)CC)c2cc(-c3cccc(OCC)c3)ccc21 | 1 µM | 26.8 µM
17 | CCCCCCCCn1cc(CC(N)=O)c2cc(-c3cccc(OC)c3)ccc21 | 1.9 µM | 22.4 µM
18 | CCCCCCCCn1cc(CN(CCC)CCC)c2cc(-c3cccc(C)c3)ccc21 | 0.8 µM | 13 µM
19 | CCCCCCCCn1cc(CC(=O)N2CCN(C)CC2)c2cc(-c3cccc(C)c3)ccc21 | – | 19.7 µM
20 | CCCCCCCCn1cc(CNS(C)(=O)=O)c2cc(-c3cccc(C)c3)ccc21 | 1.2 µM | 17.5 µM

Other lines, results leading:

Row | IC50 [1] | IC50 (MDA-MB-231) | SMILES
21 | 0.7 µM | 4.9 µM | CCCCCCCCn1cc(CN2CCCCC2)c2cc(-c3cccc(C)c3)ccc21
22 | 1 µM | 10.6 µM | CC(C)=CCC/C(C)=C/Cn1cc(CC(N)=O)c2cc(-c3cccc(C)c3)ccc21
23 | 67 µM | 74 µM | CCN(CC)Cc1cn(CC=C(C)C)c2ccccc12
24 | 76 µM | > 100 µM | CCCCCCCCn1cc(CC(=O)OC)c2cc(-c3cccc(C)c3)ccc21
25 | 1.8 µM | 30 µM | CCCCCCCCn1cc(CNC(C)=O)c2cc(-c3cccc(C)c3)ccc21
26 | 1.3 µM | 6.8 µM | CCCCCCCCn1cc(CN(C)C)c2cc(-c3cccc(C)c3)ccc21
27 | 6.5 µM | 50 µM | CCCCCCCCn1cc(CC(N)=O)c2ccccc21
28 | 1.7 µM | 20.1 µM | CCCCCCCCn1cc(CN(C(C)C)C(C)C)c2cc(-c3cccc(C)c3)ccc21
29 | 35 µM | 32 µM | CCN(CC)Cc1cn(CC=C(C)C)c2ccc(F)cc12
30 | > 100 µM | > 100 µM | CCCCCCCCn1cc(CC(=O)OCC)c2cc(-c3cccc(C)c3)ccc21
31 | 7.7 µM | 28.5 µM | CC(C)=CCn1cc(CC(N)=O)c2cc(-c3cccc(C)c3)ccc21
32 | – | > 100 µM | CC(C)=CCn1ccc2cc(-c3cccc(C)c3)ccc21
33 | 0.7 µM | 2.9 µM | CCCCCCCCn1cc(CN)c2cc(-c3cccc(C)c3)ccc21
34 | – | 70 µM | CCCCCCCCn1cc(CC(N)=O)c2cc(F)ccc21
35 | 2.4 µM | 3.8 µM | CCN(CC)Cc1cn(CC=C(C)C)c2ccc(-c3cccc(C)c3)cc12
36 | 1 µM | 21.2 µM | CCCCCCCCn1cc(CC(N)=O)c2cc(-c3ccccc3C)ccc21
37 | 4.1 µM | 7.2 µM | CCCCCCCCn1cc(CN(CC)CC)c2cc(F)ccc21
38 | – | > 100 µM | CC(C)=CCn1cc(CC(N)=O)c2cc(F)ccc21
39 | 0.9 µM | 5.3 µM | CCCCCCCCn1cc(CN(C)C(C)C)c2cc(-c3cccc(C)c3)ccc21
40 | – | 20.7 µM | CCCCCCCCn1cc(CCC(N)=O)c2cc(-c3cccc(C)c3)ccc21
41 | 1 µM | – | CCCCCCCCn1cc(CC(N)=O)c2cc(-c3ccc(C)cc3)ccc21
42 | 33 µM | > 100 µM | Cc1cccc(-c2ccc3[nH]cc(CC(N)=O)c3c2)c1
43 | 0.6 µM | 3.4 µM | CCCCCCCCn1cc(CN(CC)CC)c2cc(-c3ccc(C)cc3)ccc21
44 | 2.1 µM | 3.9 µM | CC(C)=CCn1cc(CN2CCCCC2)c2cc(-c3cccc(C)c3)ccc21
45 | 1.8 µM | 26 µM | CCCCCCCCn1cc(CC(N)=O)c2cc(-c3ccccc3)ccc21
